≈ marks a conversion by molar mass, not a printed value.
Legend:
[1] = test system: E. faecalis; assay: Synergistic assay with ciprofloxacin; format: cell-based, Enterococcus faecalis
[2] = test system: S. typhimurium; assay: Synergistic assay with ciprofloxacin; format: cell-based, Salmonella typhimurium
[3] = test system: E. coli; assay: Synergistic assay with ciprofloxacin; format: cell-based, Escherichia coli; details: E. coli; 4l combined with CIP
[4] = test system: S. pneumoniae; assay: Synergistic assay with ciprofloxacin; format: cell-based, Streptococcus pneumoniae
[5] = test system: P. aeruginosa; assay: Synergistic assay with ciprofloxacin; format: cell-based; details: P. aeruginosa; 4l combined with CIP
[6] = test system: E. coli ATCC 25922; assay: In vitro screening, % growth inhibition at 250 μg/mL; format: cell-based, Escherichia coli; details: Escherichia coli, ATCC25922, 24 h, read-out: % inhibition at 250 μg/mL
Procedure, shortened: (§1)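 Test compounds dissolved in DMSO and diluted in test medium. Mid-log cultures diluted in nutrient broth to McFarland standard and treated with 250 μg/mL in 96-well plates, 37 °C, 160 rpm, 24 h. Growth read as OD at 580 nm; % inhibition calculated from absorbance against untreated growth. Run twice on different occasions.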

[7] = test system: S. pneumoniae MTCC 655; assay: as above; format: cell-based, Streptococcus pneumoniae; details: Streptococcus pneumoniae, MTCC655, 24 h, read-out: % inhibition at 250 μg/mL
Procedure, shortened: as §1

[8] = test system: P. auroginosa MTCC 2453; assay: as above; format: cell-based, Pseudomonas auroginosa; details: for inhibition at 250 µg/mL: Pseudomonas, MTCC2453, 24 h, read-out: % inhibition at 250 μg/mL
Procedure, shortened: as §1

[9] = test system: E. faecalis MTCC 439; assay: as above; format: cell-based, Enterococcus faecalis; details: Enterococcus faecalis, MTCC439, 24 h, read-out: % inhibition at 250 μg/mL
Procedure, shortened: as §1

[10] = test system: P. auroginosa MTCC 2453; assay: MIC by broth microdilution; format: cell-based, Pseudomonas auroginosa; details: Pseudomonas, MTCC2453

## O=C(O)c1cn(C2CC2)c2cc(N3CCNCC3)c(F)cc2c1=O [CIP, ciprofloxacin, reference compound]
[1]; E. faecalis, 4l combined with CIP
  MIC in combination: 0.0625 µg/mL
[1]; Enterococcus faecalis, read-out: MIC alone
  MIC: 0.25 µg/mL
[2]; S. typhimurium, 4l combined with CIP
  MIC in combination: 0.25 µg/mL
[2]; Salmonella enterica, TYPHIMURIUM, read-out: MIC alone
  MIC: 0.25 µg/mL
[3]
  MIC in combination: 0.125 µg/mL
[4]; S. pneumoniae, 4l combined with CIP
  MIC in combination: 0.0625 µg/mL
[4]; Streptococcus pneumoniae, read-out: MIC alone
  MIC: 0.25 µg/mL
[5]
  MIC in combination: 0.5 µg/mL

## CNC1=C([N+](=O)[O-])C2(C(=O)Nc3ccccc32)C2=C(CC(C)(C)CC2=O)O1 (stereo not shown) [Compound 4a, 7,7-Dimethyl-2-(methylamino)-3-nitro-7,8-dihydrospiro[chromene-4,3′-indoline]-2′,5(6 H)-dione]
[6]
  inhibition at 250 µg/mL: 43.2%
[7]
  inhibition at 250 µg/mL: 29.7%
[8]
  inhibition at 250 µg/mL: 37.3%
[9]
  inhibition at 250 µg/mL: 41.5%

## CNC1=C([N+](=O)[O-])C2(C(=O)Nc3ccc(Cl)cc32)C2=C(CC(C)(C)CC2=O)O1 (stereo not shown) [Compound 4b]
[6]
  inhibition at 250 µg/mL: 43.2%
[7]
  inhibition at 250 µg/mL: 21.3%
[8]
  inhibition at 250 µg/mL: 18%
[9]
  inhibition at 250 µg/mL: 31.9%

## CNC1=C([N+](=O)[O-])C2(C(=O)Nc3ccc(Br)cc32)C2=C(CC(C)(C)CC2=O)O1 (stereo not shown) [Compound 4c]
[6]
  inhibition at 250 µg/mL: 40.7%
[7]
  inhibition at 250 µg/mL: 21.5%
[8]; P. auroginosa MTCC 2453, 250 μg/mL, 24 h
  % inhibition at 250 μg/mL: complete growth inhibition
[8]
  inhibition at 250 µg/mL: 100%
[10]
  MIC: 250 µg/mL (≈ 558 µM)
[9]
  inhibition at 250 µg/mL: 38.1%

From paper PMC6796888 (ACS Omega, 2019)
